From ChEMBL document CHEMBL1938233, “2-Oxo-N-aryl-1,2,3,4-tetrahydroquinoline-6-sulfonamides as activators of the tumor cell specific M2 isoform of pyruvate kinase” (Bioorg Med Chem Lett, 2011)
Activity calls are given as the source filed them. No cut-off for these calls is given here.

What was measured:
Liver microsomes = test: Half life in human liver microsomes at 2 uM after 2 mins by LC/MS/MS analysis; format: ADME, Microsome
[1] = target: Pyruvate kinase PKLR (Homo sapiens) (UniProt P30613); test: Activation of PKLR assessed as ATP product formation at 57.5 uM after 1 hr by luminescent pyruvate kinase-luciferase coupled assay
Pyruvate kinase PKLR (Homo sapiens), sequence (P30613 whole entry, looked up): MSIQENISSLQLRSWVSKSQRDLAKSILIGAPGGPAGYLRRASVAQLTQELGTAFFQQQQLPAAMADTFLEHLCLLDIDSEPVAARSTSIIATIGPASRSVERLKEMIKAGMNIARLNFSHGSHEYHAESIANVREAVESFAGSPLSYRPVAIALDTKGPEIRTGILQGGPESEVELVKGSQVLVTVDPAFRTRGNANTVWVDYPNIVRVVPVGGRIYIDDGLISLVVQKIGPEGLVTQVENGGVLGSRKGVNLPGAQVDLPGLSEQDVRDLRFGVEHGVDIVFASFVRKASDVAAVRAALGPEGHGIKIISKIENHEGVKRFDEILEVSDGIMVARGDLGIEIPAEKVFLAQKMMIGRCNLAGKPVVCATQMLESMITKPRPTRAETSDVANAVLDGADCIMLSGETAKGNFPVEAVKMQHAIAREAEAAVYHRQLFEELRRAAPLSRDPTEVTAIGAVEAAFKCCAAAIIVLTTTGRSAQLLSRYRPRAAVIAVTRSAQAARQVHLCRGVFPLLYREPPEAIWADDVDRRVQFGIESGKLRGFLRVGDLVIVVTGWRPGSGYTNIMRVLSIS

[2] = Apparent permeability from apical to basolateral side of human Caco2 cells at pH 7.4 after 2 hrs by LC/MS/MS analysis; format: ADME, cell-based; details: Caco-2, pH 7.4
Liver = test: Half life in mouse liver microsomes at 2 uM after 2 mins by LC/MS/MS analysis; format: ADME, Microsome
[3] = Apparent permeability from basolateral to apical side of human Caco2 cells at pH 7.4 after 2 hrs by LC/MS/MS analysis; format: ADME, cell-based; details: Caco-2, pH 7.4
Caco-2 = test: Efflux ratio of permeability from basolateral to apical side over apical to basolateral side in human Caco2 cells at pH 7.4 after 2 hrs by LC/MS/MS analysis; details: caco-2, pH 7.4, 2 h
Pyruvate kinase PKM [4] = target: T1, Pyruvate kinase PKM (Homo sapiens, UniProt P14618); test: Activation of human PKM2 assessed as ATP product formation after 1 hr by luminescent pyruvate kinase-luciferase coupled assay
Outline: (§1)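 Luminescent pyruvate kinase–luciferase coupled assay. AC50 is the mean of three separate experiments. Maximum response is % activation at 57 μM compound, normalized as described in the supporting information.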

Pyruvate kinase PKM [5] = target: T1, Pyruvate kinase PKM; test: Activation of human PKM2 assessed as ATP product formation at 57 µM after 1 hr by luminescent pyruvate kinase-luciferase coupled assay
Target sequence in this assay (P14618 2-531 limits assumed): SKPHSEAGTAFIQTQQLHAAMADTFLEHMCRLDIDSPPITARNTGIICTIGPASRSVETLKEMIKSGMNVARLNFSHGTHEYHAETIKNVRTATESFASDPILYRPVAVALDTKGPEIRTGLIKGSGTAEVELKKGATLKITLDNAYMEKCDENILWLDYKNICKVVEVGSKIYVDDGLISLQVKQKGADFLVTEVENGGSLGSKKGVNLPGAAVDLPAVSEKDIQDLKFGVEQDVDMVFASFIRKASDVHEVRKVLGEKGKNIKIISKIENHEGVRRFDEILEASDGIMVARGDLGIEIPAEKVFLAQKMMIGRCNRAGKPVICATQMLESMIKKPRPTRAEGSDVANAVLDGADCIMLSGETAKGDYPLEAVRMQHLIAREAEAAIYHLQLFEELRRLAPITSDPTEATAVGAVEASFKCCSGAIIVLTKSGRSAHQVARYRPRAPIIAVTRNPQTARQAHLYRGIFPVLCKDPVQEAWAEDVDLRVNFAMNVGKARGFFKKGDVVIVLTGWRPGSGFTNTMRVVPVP

Pyruvate kinase PKM [6] = target: T1, Pyruvate kinase PKM; test: Activation of human PKM2 assessed as ATP product formation at 57 uM after 1 hr by luminescent pyruvate-kinase luciferase coupled assay; outline: as §1
Target sequence in this assay (P14618 2-531 limits assumed): as above

Q: Which t1/2 (Liver microsomes) does the source give for Cc1ccc(NS(=O)(=O)c2cc3c(cc2N[C@@H](C)CO)NC(=O)CC3)cc1Cl here?
A: 30.4 min

Q: What about the Activity [1] of the same compound?
A: < 25%

Q: What about the Papp A→B at 2 h [2] of the same compound?
A: 1.13 ×10⁻⁶ cm/s

Q: And the t1/2 (Liver)?
A: 22.9 min

Q: What about the Papp B→A at 2 h [3] of the same compound?
A: 11.9 ×10⁻⁶ cm/s

Q: And the Ratio (Caco-2)?
A: 10.51

Q: And the EC50 (Pyruvate kinase PKM [4])?
A: 60 nM

Q: And the Emax (Pyruvate kinase PKM [5])?
A: 96%

Q: For Cc1ccc(NS(=O)(=O)c2ccc(F)cc2)cc1C, which Emax (Pyruvate kinase PKM [5]) is on record?
A: inactive

Q: Which results are given for Cc1ccc(NS(=O)(=O)c2ccc3c(ccn3C)c2)cc1C?
A: EC50 (Pyruvate kinase PKM [4]): 19900 nM; Emax (Pyruvate kinase PKM [5]): 47%

Q: With Cc1ccc(NS(=O)(=O)c2cccc(C(=O)O)c2)cc1C as the compound, how does the Emax (Pyruvate kinase PKM [5]) read?
A: inactive

Q: Which results are given for Cc1ccc(NS(=O)(=O)c2ccc3c(c2)CCC(=O)N3)cc1C?
A: t1/2 (Liver microsomes): 6 min; Activity [1]: < 25%; Papp A→B at 2 h [2]: 14.9 ×10⁻⁶ cm/s; t1/2 (Liver): 17.3 min; Papp B→A at 2 h [3]: 12.2 ×10⁻⁶ cm/s; Ratio (Caco-2): 0.82; EC50 (Pyruvate kinase PKM [4]): 790 nM

Q: Which t1/2 (Liver microsomes) does the source give for CNc1cc2c(cc1S(=O)(=O)Nc1ccc(C)c(C)c1)CCC(=O)N2 here?
A: 19.7 min

Q: And the t1/2 (Liver)?
A: 19.1 min

Q: What about the Emax (Pyruvate kinase PKM [5]) of the same compound?
A: 102%

Q: For Cc1ccc(NS(=O)(=O)c2cc3c(cc2NC(C)C)NC(=O)CC3)cc1C, which Emax (Pyruvate kinase PKM [5]) is on record?
A: 123%

Q: Which Emax (Pyruvate kinase PKM [6]) does the source give for COc1cccc(NS(=O)(=O)c2ccc3c(c2)CCC(=O)N3)c1 here?
A: 115%

Q: For Cc1ccc(NS(=O)(=O)c2cc3c(cc2N[C@@H](C)CO)CCC(=O)N3)cc1Cl, which Emax (Pyruvate kinase PKM [5]) is on record?
A: 54%

Q: With Cc1ccc(NS(=O)(=O)c2cc(Br)cc3c2NC(=O)CC3)cc1C as the compound, how does the Activity (Pyruvate kinase PKM [4]) read?
A: inactive

Q: With Cc1ccc(NS(=O)(=O)c2ccc3c(c2)CCC(C)(C)O3)cc1C as the compound, how does the Emax (Pyruvate kinase PKM [5]) read?
A: 62%

Q: For COc1ccc(S(=O)(=O)Nc2ccc(C)c(C)c2)cc1, which Emax (Pyruvate kinase PKM [5]) is on record?
A: 53%

Q: For Cc1ccc(NS(=O)(=O)c2cc3c(cc2F)NC(=O)CC3)cc1Cl, which t1/2 (Liver microsomes) is on record?
A: 22.9 min

Q: And the Papp A→B at 2 h [2]?
A: 6.22 ×10⁻⁶ cm/s

Q: What about the t1/2 (Liver) of the same compound?
A: 54.1 min

Q: What about the Papp B→A at 2 h [3] of the same compound?
A: 6.24 ×10⁻⁶ cm/s

Q: What about the Ratio (Caco-2) of the same compound?
A: 1

Q: What about the Emax (Pyruvate kinase PKM [5]) of the same compound?
A: 112%

Q: With Cc1ccc(NS(=O)(=O)c2cc3c(cc2N2CCCC2)NC(=O)CC3)cc1C as the compound, how does the Emax (Pyruvate kinase PKM [5]) read?
A: 123%

Q: Which Emax (Pyruvate kinase PKM [6]) does the source give for O=C1CCc2cc(S(=O)(=O)Nc3ccc(F)cc3)ccc2N1 here?
A: 84%

Q: Which Emax (Pyruvate kinase PKM [5]) does the source give for CC(=O)N1CCc2cc(S(=O)(=O)Nc3ccc(C)c(C)c3)ccc21 here?
A: 96%

Q: For Cc1ccc(NS(=O)(=O)c2ccc3c(c2)N(C)CCO3)cc1C, which Emax (Pyruvate kinase PKM [5]) is on record?
A: 81%

Q: For O=C1CCc2cc(S(=O)(=O)Nc3ccncc3)ccc2N1, which Emax (Pyruvate kinase PKM [6]) is on record?
A: inactive

Q: Which Emax (Pyruvate kinase PKM [5]) does the source give for Cc1cc(NS(=O)(=O)c2cc3c(cc2F)NC(=O)CC3)ccc1F here?
A: 92%

Q: With Cc1ccc(NS(=O)(=O)c2cc(N[C@@H](C)CO)cc3c2NC(=O)CC3)cc1C as the compound, how does the Activity (Pyruvate kinase PKM [4]) read?
A: inactive

Q: For Cc1ccc(NS(=O)(=O)c2cc3c(cc2Cl)CCC(=O)N3)cc1C, which Emax (Pyruvate kinase PKM [5]) is on record?
A: 92%

Q: For Cc1ccc(NS(=O)(=O)c2cc3c(cc2-c2ccccc2)NC(=O)CO3)cc1C, which Emax (Pyruvate kinase PKM [5]) is on record?
A: inactive

Q: For Cc1ccc(NS(=O)(=O)c2cc(Br)cc3c2NC(=O)CC3)cc1Cl, which Activity (Pyruvate kinase PKM [4]) is on record?
A: inactive

Q: Which Emax (Pyruvate kinase PKM [6]) does the source give for Cc1ccc(NS(=O)(=O)c2ccc3c(c2)CCC(=O)N3)cc1Cl here?
A: 104%

Q: And the EC50 (Pyruvate kinase PKM [4])?
A: 100 nM

Q: Which t1/2 (Liver microsomes) does the source give for Cc1ccc(NS(=O)(=O)c2cc3c(cc2N(C)C)NC(=O)CC3)cc1C here?
A: 19.4 min

Q: And the t1/2 (Liver)?
A: 21.7 min

Q: What about the Emax (Pyruvate kinase PKM [5]) of the same compound?
A: 129%

Q: Which results are given for O=C1CCc2cc(S(=O)(=O)Nc3cccc(F)c3)ccc2N1?
A: Emax (Pyruvate kinase PKM [6]): 101%; EC50 (Pyruvate kinase PKM [4]): 790 nM

Q: With CC(=O)Nc1cccc(S(=O)(=O)Nc2ccc(C)c(C)c2)c1 as the compound, how does the Emax (Pyruvate kinase PKM [5]) read?
A: 58%

Q: With Cc1ccc(NS(=O)(=O)c2cc3c(cc2N(C)C)CCC(=O)N3)cc1C as the compound, how does the Emax (Pyruvate kinase PKM [5]) read?
A: 106%

Q: With Cc1ccc(NS(=O)(=O)c2ccc3c(c2)CC(=O)N3C)cc1C as the compound, how does the Emax (Pyruvate kinase PKM [5]) read?
A: 119%

Q: For O=C1CCc2cc(S(=O)(=O)Nc3cccnc3)ccc2N1, which Emax (Pyruvate kinase PKM [6]) is on record?
A: inactive

Q: With O=C1CCc2cc(S(=O)(=O)Nc3ccc4c(c3)CCC4)ccc2N1 as the compound, how does the Emax (Pyruvate kinase PKM [6]) read?
A: 73%

Q: For Cc1ccc(NS(=O)(=O)c2cc3c(cc2NCC(C)(C)O)NC(=O)CC3)cc1C, which Emax (Pyruvate kinase PKM [5]) is on record?
A: 83%

Q: Which Emax (Pyruvate kinase PKM [5]) does the source give for Cc1ccc(NS(=O)(=O)c2cc3c(cc2Cl)CCC(=O)N3)cc1Cl here?
A: 109%

Q: For O=C1CCc2cc(S(=O)(=O)Nc3ccc(Cl)cc3)ccc2N1, which Emax (Pyruvate kinase PKM [6]) is on record?
A: 106%

Q: With O=C1CCc2cc(S(=O)(=O)Nc3ccccc3F)ccc2N1 as the compound, how does the Emax (Pyruvate kinase PKM [6]) read?
A: 95%

Q: Which results are given for Cc1ccc(NS(=O)(=O)c2cc3c(cc2Br)CCC(=O)N3)cc1Cl?
A: EC50 (Pyruvate kinase PKM [4]): 7430 nM; Emax (Pyruvate kinase PKM [5]): 51%

Q: Which EC50 (Pyruvate kinase PKM [4]) does the source give for Cc1ccc(NS(=O)(=O)c2cc3c(cc2N[C@H](C)CO)NC(=O)CC3)cc1C here?
A: 880 nM

Q: What about the Emax (Pyruvate kinase PKM [5]) of the same compound?
A: 108%

Q: With Cc1ccc(NS(=O)(=O)c2cc3c(cc2Cl)NC(=O)CO3)cc1C as the compound, how does the Emax (Pyruvate kinase PKM [5]) read?
A: 80%

Q: With Cc1cc(NS(=O)(=O)c2cc3c(cc2N[C@@H](C)CO)NC(=O)CC3)ccc1F as the compound, how does the Emax (Pyruvate kinase PKM [5]) read?
A: 95%

Q: With C[C@@H](CO)Nc1cc2c(cc1S(=O)(=O)Nc1ccc(F)c(Cl)c1)CCC(=O)N2 as the compound, how does the t1/2 (Liver microsomes) read?
A: 78.8 min

Q: And the Activity [1]?
A: < 25%

Q: And the Papp A→B at 2 h [2]?
A: 1.61 ×10⁻⁶ cm/s

Q: What about the t1/2 (Liver) of the same compound?
A: 36.3 min

Q: And the Papp B→A at 2 h [3]?
A: 17.5 ×10⁻⁶ cm/s

Q: What about the Ratio (Caco-2) of the same compound?
A: 10.91

Q: What about the Emax (Pyruvate kinase PKM [5]) of the same compound?
A: 92%
